Consider 28 compounds from ChEMBL document CHEMBL1148714, “Design, synthesis, and in vivo SAR of a novel series of pyrazolines as potent selective androgen receptor modulators” (2007).

Active and inactive are the calls of the source. The rule behind the calls is not given here. A value given as a limit tells only on which side of the number the result lay.

In assay [1] the test system is Rattus norvegicus. The experiment in a line: Stimulation of prostate weight in castrated immature Sprague-Dawley rat at 2 mg/day, po after 5 days. Format: functional, Prostate gland. An outline of the steps:
(§1)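 Immature (~50 g) castrated male Sprague Dawley rats dosed once daily for 5 days. Test article given p.o. at 2 mg/day in 20% cyclodextrin; testosterone propionate reference given at 1 mg/day s.c. in sesame oil. Ventral prostate and levator ani wet weights taken on day 6, adjusted to body weight. % stimulation uses vehicle = 0% and testosterone = 100%. n = 3/group.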

The subject of assay [2] is Rattus norvegicus. The experiment in a line: Inhibition of prostate weight in intact Sprague-Dawley rat at 30 mg/kg relative to control. Format: functional. The conditions noted are these: Prostate gland.
Assay [3] is filed under the species Rattus norvegicus. The experiment in a line: Stimulation of levator ani muscle weight in castrated Sprague-Dawley rat. Format: functional. Summed up: (§2)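 Mature (150–200 g) castrated male Sprague Dawley rats dosed by oral gavage once daily for 14 days in 20% cyclodextrin or 0.5% methylcellulose. Five-point doses: 0.3, 1, 3, 10, 30 mg/kg. Testosterone propionate reference given at 5 mg/kg s.c. in sesame oil. Ventral prostate and levator ani wet weights taken on day 15, adjusted to body weight. % stimulation uses vehicle = 0% and testosterone = 100%; ED50 derived from the doses. n = 3.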

The subject of assay [4] is Rattus norvegicus. The experiment in a line: Stimulation of levator ani muscle weight in castrated immature Sprague-Dawley rat at 2 mg/day, po after 5 days. The format is functional. Summed up:
as §1

For assay [5], the species on record is Rattus norvegicus. The experiment in a line: Stimulation of prostate weight in castrated Sprague-Dawley rat. The conditions noted are these: Prostate gland. The format is functional. Summed up:
as §2

Assay [6] has as its system Rattus norvegicus. The experiment in a line: Stimulation of prostate weight in castrated Sprague-Dawley rat at 30 mg/kg. The format is functional, Prostate gland. Summed up:
as §2

The species entered for assay [7] is Rattus norvegicus. The experiment in a line: Stimulation of prostate weight in castrated immature Sprague-Dawley rat. Format: functional, Prostate gland. An outline of the steps: (§3)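 Immature (~50 g) castrated male Sprague Dawley rats given oral doses once daily at 0.1, 0.3, 1, 3 mg/day. Ventral prostate and levator ani wet weights adjusted to body weight. % stimulation uses vehicle = 0% and testosterone-treated (1 mg/day) group = 100%; ED50 derived from the four-point dose series. n = 3/group.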

The species entered for assay [8] is Rattus norvegicus. The experiment in a line: Inhibition of prostate weight in castrated immature male Sprague-Dawley rat at 2 mg/day relative to control. Format: functional, Prostate gland. An outline of the steps:
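Immature (~50 g) castrated male Sprague Dawley rats; test article orally at 2 mg/day once daily for 5 days, with testosterone propionate 0.1 mg/day s.c. in sesame oil. Ventral prostate wet weight taken on day 6 after CO2 euthanasia, adjusted to body weight. Inhibition given as % of testosterone-enhanced weight, vehicle group = 100% and testosterone-alone group = 0%. n = 3/group.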

For assay [9], the species on record is Rattus norvegicus. The experiment in a line: Stimulation of levator ani muscle weight in castrated immature Sprague-Dawley rat. The format is functional. Summed up:
as §3

In assay [10] the test system is Rattus norvegicus. The experiment in a line: Stimulation of prostate weight in castrated immature Sprague-Dawley rat at 1 mg/day, sc. The format is functional, Prostate gland.
The subject of assay [11] is Rattus norvegicus. The experiment in a line: Stimulation of levator ani muscle weight in castrated immature Sprague-Dawley rat at 1 mg/day, sc. Format: functional.
For assay [12], the system named is Rattus norvegicus. The experiment in a line: Stimulation of levator ani muscle weight in castrated Sprague-Dawley rat at 30 mg/kg. The format is functional. An outline of the steps:
as §2

Assay [13] is filed under the species Rattus norvegicus. The experiment in a line: Stimulation of levator ani muscle weight in castrated immature Sprague-Dawley rat at 3 mg/day. The format is functional. Summed up: as §3
The species named for assay [14] is Rattus norvegicus. The experiment in a line: Stimulation of prostate weight in castrated immature Sprague-Dawley rat at 3 mg/day. The format is functional, Prostate gland. Summed up:
as §3

Regarding `CC1(C(=O)Nc2ccc(C#N)c(C(F)(F)F)c2)CC(C(F)(F)F)=NN1` (stereo not given), the Activity is given as 28% with Rattus norvegicus [1], 71% in the assay on Rattus norvegicus [4] and 25% with Rattus norvegicus [6]. Besides, the outcome in the assay with Rattus norvegicus [2] was inactive. Further, the ED50 in the assay filed under Rattus norvegicus [3] is 7.9 mg/kg; in the assay filed under Rattus norvegicus [5] it was over 30 mg/kg.
For the compound `CCc1c(NC(=O)C2(C)CC(C(F)(F)F)=NN2)ccc(C#N)c1C(F)(F)F` (stereo not given), the Activity in the assay on Rattus norvegicus [1] worked out at 14%; in the assay on Rattus norvegicus [4] it was 88%; in the assay with Rattus norvegicus [6], 18%. The ED50 in the assay listed under Rattus norvegicus [3] is 17 mg/kg; in the assay filed under Rattus norvegicus [5], over 30 mg/kg.
By Inhibition is commonly meant the percentage by which the read-out fell short of the control. A lower Inhibition goes with a weak effect. Take `CCN1N=C(C(F)(F)F)C[C@@]1(C)C(=O)Nc1ccc(C#N)c(C(F)(F)F)c1`: the values for the ED50 in the assay filed under Rattus norvegicus [7] and in the assay listed under Rattus norvegicus [9] were 2.2 mg/day and 0.12 mg/day, respectively. Besides, the Inhibition in the assay listed under Rattus norvegicus [8] came out at 18%.
Consider `CCC1(C(=O)Nc2ccc(C#N)c(C(F)(F)F)c2)CC(C(F)(F)F)=NN1` (stereo not given), for which the Activity with Rattus norvegicus [1] is recorded as 24%; in the assay with Rattus norvegicus [4], 67%; with Rattus norvegicus [6], 19%. Also, the ED50 in the assay filed under Rattus norvegicus [3] is 21 mg/kg; in the assay listed under Rattus norvegicus [5] it was over 30 mg/kg.
Usually inhibition in vivo stands for the relative decrease from the control value, in per cent. For `C[C@](O)(CS(=O)(=O)c1ccc(F)cc1)C(=O)Nc1ccc(C#N)c(C(F)(F)F)c1` [(R)-BICALUTAMIDE], 30 mg/kg produced 67% inhibition in vivo with Rattus norvegicus [2]. This compound also had an Inhibition in the assay listed under Rattus norvegicus [8] of 70%.
Turning to `CCC(=O)O[C@H]1CC[C@H]2[C@@H]3CCC4=CC(=O)CC[C@]4(C)[C@H]3CC[C@]12C` [TESTOSTERONE PROPIONATE], the ED50 in the assay listed under Rattus norvegicus [7] was found to be 0.1 mg/day; in the assay listed under Rattus norvegicus [3], 0.17 mg/kg; in the assay listed under Rattus norvegicus [5], 0.25 mg/kg; in the assay filed under Rattus norvegicus [9] it was 0.1 mg/day. The Activity in the assay with Rattus norvegicus [10] and in the assay on Rattus norvegicus [11] was 100% each time.
In the case of `C[C@]1(C(=O)Nc2ccc(C#N)c(C(F)(F)F)c2)CC(C(F)(F)F)=NN1`, the ED50 in the assay listed under Rattus norvegicus [7] is 0.94 mg/day; in the assay listed under Rattus norvegicus [3], over 30 mg/kg; in the assay listed under Rattus norvegicus [5], over 30 mg/kg; in the assay listed under Rattus norvegicus [9] it was 0.86 mg/day. Besides, the inhibition in vivo at 30 mg/kg in the assay on Rattus norvegicus [2] came to 25%. The Activity came to 9% with Rattus norvegicus [12], 49% in the assay listed under Rattus norvegicus [13], 4% with Rattus norvegicus [6] and 29% in the assay filed under Rattus norvegicus [14]. The compound further showed an Inhibition in the assay listed under Rattus norvegicus [8] of 22%.
In the case of `COc1cc(C#N)c(C(F)(F)F)cc1NC(=O)C1(C)CC(C(F)(F)F)=NN1` (stereo not given), the Activity turned out to be 18% in the assay on Rattus norvegicus [1] and 52% in the assay with Rattus norvegicus [4].
As for `CCO/C(=N\c1ccc(C#N)c(C(F)(F)F)c1)C1(C)CC(C(F)(F)F)=NN1` (stereo not given), the values for the Activity with Rattus norvegicus [1] and with Rattus norvegicus [4] were 22% and 75%, respectively. The compound further displayed an ED50 in the assay filed under Rattus norvegicus [9] of 0.25 mg/day.
On to `CC1(C(=O)Nc2ccc(Br)c(C(F)(F)F)c2)CC(C(F)(F)F)=NN1` (stereo not given), for which the Activity in the assay with Rattus norvegicus [1] was determined as 12%; in the assay with Rattus norvegicus [4], 41%.
On to `CCc1cc(C#N)c(C(F)(F)F)cc1NC(=O)C1(C)CC(C(F)(F)F)=NN1` (stereo not given), for which the Activity with Rattus norvegicus [1] and in the assay with Rattus norvegicus [4] was under 10% each time.
On to `CC(C)C(=O)Nc1ccc([N+](=O)[O-])c(C(F)(F)F)c1` [FLUTAMIDE], for which at 30 mg/kg the inhibition in vivo in the assay on Rattus norvegicus [2] was 51%.
`CC1(C(=O)Nc2ccc(Cl)c(Cl)c2)CC(C(F)(F)F)=NN1` (stereo not given): the results for the Activity in the assay with Rattus norvegicus [1] and in the assay on Rattus norvegicus [4] were 10% and under 10%, respectively.
As for `CCN1N=C(C(F)(F)F)C[C@]1(C)C(=O)Nc1ccc(C#N)c(C(F)(F)F)c1`, the ED50 in the assay filed under Rattus norvegicus [7] is over 3 mg/day; in the assay filed under Rattus norvegicus [9], 0.45 mg/day. This compound yielded an Inhibition in the assay listed under Rattus norvegicus [8] of under 10%.
Turning to `CCN1N=C(C)CC1(C)C(=O)Nc1ccc(C#N)c(C(F)(F)F)c1` (stereo not given), the Activity is 18% in the assay with Rattus norvegicus [1] and 55% with Rattus norvegicus [4].
`C[C@@]1(C(=O)Nc2ccc(C#N)c(C(F)(F)F)c2)CC(C(F)(F)F)=NN1`: the ED50 was 0.76 mg/day in the assay filed under Rattus norvegicus [7], 3.8 mg/kg in the assay listed under Rattus norvegicus [3], over 30 mg/kg in the assay filed under Rattus norvegicus [5] and 0.11 mg/day in the assay listed under Rattus norvegicus [9]. Moreover, the inhibition in vivo at 30 mg/kg in the assay with Rattus norvegicus [2] was 33%. Further, the Activity with Rattus norvegicus [12] is recorded as 120%; in the assay listed under Rattus norvegicus [13] it was 90%; with Rattus norvegicus [6], 46%; in the assay listed under Rattus norvegicus [14], 51%. The compound also registered an Inhibition in the assay filed under Rattus norvegicus [8] of 40%.
Regarding `CCC1=NNC(C)(C(=O)Nc2ccc(C#N)c(C(F)(F)F)c2)C1` (stereo not given), the Activity with Rattus norvegicus [1] and with Rattus norvegicus [4] was under 10% throughout.
On to `CC1(C(=O)Nc2cc(C(F)(F)F)c(C#N)cc2C#N)CC(C(F)(F)F)=NN1` (stereo not given), for which the Activity in the assay with Rattus norvegicus [1] and with Rattus norvegicus [4] was under 10% in each case.
As to `CCO/C(=N\c1ccc(C#N)c(C(F)(F)F)c1)[C@@]1(C)CC(C(F)(F)F)=NN1`, the results for the ED50 in the assay filed under Rattus norvegicus [7] and in the assay filed under Rattus norvegicus [9] were 0.16 mg/day and 0.1 mg/day, respectively. The same compound registered an Inhibition in the assay listed under Rattus norvegicus [8] of under 10%.
Regarding `CC(=O)Nc1ccc(C2=NN(C)C(C)(C(=O)Nc3ccc(C#N)c(C(F)(F)F)c3)C2)cc1` (stereo not given), the Activity in the assay with Rattus norvegicus [1] and in the assay on Rattus norvegicus [4] was under 10% each time.
For the compound `CCO/C(=N\c1ccc(C#N)c(C(F)(F)F)c1)[C@]1(C)CC(C(F)(F)F)=NN1`, the figures for the ED50 in the assay filed under Rattus norvegicus [7] and in the assay filed under Rattus norvegicus [9] were over 3 mg/day and 0.86 mg/day, respectively. This compound showed an Inhibition in the assay listed under Rattus norvegicus [8] of 27%.
As to `CC(=O)Nc1ccc(C2=NNC(C)(C(=O)Nc3ccc(C#N)c(C#N)c3)C2)cc1` (stereo not given), the Activity in the assay on Rattus norvegicus [1] and with Rattus norvegicus [4] was under 10% each time.
Take `CCN1N=C(C(F)(F)F)CC1(C)C(=O)Nc1ccc(C#N)c(C(F)(F)F)c1` (stereo not given): the values for the Activity in the assay with Rattus norvegicus [1] and in the assay with Rattus norvegicus [4] were 47% and 95%, respectively.
For the compound `CC1(C(=O)Nc2ccc([N+](=O)[O-])c(C(F)(F)F)c2)CC(C(F)(F)F)=NN1` (stereo not given), the values for the Activity in the assay with Rattus norvegicus [1] and with Rattus norvegicus [4] were 38% and 21%, respectively.
For `CC1(C(=O)Nc2ccc(C#N)c(C(F)(F)F)c2)CC(C(F)(F)F)=NN1C(=O)C(F)(F)F` (stereo not given), in that order: 30% and 70%.
`CC(=O)Nc1cccc(C2=NNC(C)(C(=O)Nc3ccc(C#N)c(C(F)(F)F)c3)C2)c1` (stereo not given): the Activity with Rattus norvegicus [1] and in the assay on Rattus norvegicus [4] was under 10% throughout.
In the case of `CC1(C(=O)Nc2ccc(C#N)c(C(F)(F)F)c2)CC(c2ccc(F)cc2)=NO1` (stereo not given), the Activity in the assay with Rattus norvegicus [1] and in the assay on Rattus norvegicus [4] was under 10% each time.
Take `CC1(C(=O)Nc2ccc(C#N)cc2)CC(C(F)(F)F)=NN1` (stereo not given): the Activity in the assay on Rattus norvegicus [1] and with Rattus norvegicus [4] was under 10% each time.
